Published values collected from several papers.
Organism: Escherichia coli
Observed: microbial growth

Structure (SMILES)	method	strain	time	MIC
Cc1ccc2[nH]nc(-c3nnc(Nc4ccc(F)cc4)s3)c2c1	–	ATCC25922	–	51.9 µg/mL
[H]/N=C(\N/C(=N/[H])NCCCCCCNC(=N)NC(=N)Nc1ccc(Cl)cc1)Nc1ccc(Cl)cc1	–	–	–	0.5 µM
N[C@@H](Cc1c[nH]c2ccc(Cl)cc12)C(=O)O	–	MG1655	18 h	> 200 µM
[H]/N=C(/N)N[C@H]1[C@H](O)[C@@H](O)[C@H](O[C@@H]2O[C@@H](C)[C@](O)(C=O)[C@H]2O[C@@H]2O[C@@H](CO)[C@H](O)[C@@H](O)[C@@H]2NC)[C@@H](N/C(N)=N\[H])[C@@H]1O	broth dilution	ATCC25 ATCC25922	–	20 µg/mL
COc1ccc2ccc(O)c(/C=N/[C@H]3CCCC[C@H]3/N=C/c3c(O)cccc3F)c2c1	broth dilution	–	–	> 40 µM
CCN1CCC(CCNCc2cc3cc(OC)c(OC)c(OC)c3nc2SCc2ccccc2)CC1	broth dilution	–	–	> 128 µg/mL
O=C(O)c1cn(C2CC2)c2cc(N3CCNCC3)c(F)cc2c1=O	broth dilution	ATCC25922	–	4 µg/mL
c1ccc(CSc2nc3ccccc3cc2CNCc2ccc(CN3CCCC3)cc2)cc1	broth dilution	–	–	> 128 µg/mL
COc1ccc(-n2nc(C(=O)c3ccc(Nc4cnccn4)cc3)sc2=N)cc1	broth dilution	ATCC10536	–	12.5 µg/mL
CO[C@H]1/C=C/O[C@@]2(C)Oc3c(C)c(O)c4c(O)c(c(/C=N/N5CCN(C)CC5)c(O)c4c3C2=O)NC(=O)/C(C)=C\C=C\[C@H](C)[C@H](O)[C@@H](C)[C@@H](O)[C@@H](C)[C@H](OC(C)=O)[C@@H]1C	broth dilution	–	–	8 µM
CC(=O)OCC1=C(C(=O)O)N2C(=O)[C@@H](NC(=O)Cc3cccs3)[C@H]2SC1	broth dilution	ATCC10536	–	3.12 µg/mL
CC1(C)S[C@@H]2[C@H](NC(=O)[C@H](N)c3ccccc3)C(=O)N2[C@H]1C(=O)O	broth dilution	ATCC25922	12 h	8 µg/mL
CCN(CC)c1ccc(C=NC(=O)c2ccccc2)c(O)c1	broth dilution	ATCC25922	–	> 256 µg/mL
O=C(N[C@H](CO)[C@H](O)c1ccc([N+](=O)[O-])cc1)C(Cl)Cl	broth dilution	ATCC10536	–	3.12 µg/mL
[H]/N=C(/N)N[C@H]1[C@H](O)[C@@H](O)[C@H](O[C@@H]2O[C@@H](C)[C@](O)(C=O)[C@H]2O[C@@H]2O[C@@H](CO)[C@H](O)[C@@H](O)[C@@H]2NC)[C@@H](N/C(N)=N\[H])[C@@H]1O	broth dilution	ATCC25922	–	2 µg/mL
CN(Cc1cnc2nc(N)nc(N)c2n1)c1ccc(C(=O)N[C@@H](CCC(=O)O)C(=O)O)cc1	broth dilution	BW25113	18 h	> 250 µg/mL
Cc1ccc2[nH]nc(-c3nnc(Nc4cc(Cl)cc(Br)c4)s3)c2c1	–	ATCC25922	–	228 µg/mL
O=C(N[C@H](CO)[C@H](O)c1ccc([N+](=O)[O-])cc1)C(Cl)Cl	broth dilution	–	–	16 µg/mL
CO/N=C(\C(=O)N[C@@H]1C(=O)N2C(C(=O)[O-])=C(C[N+]3(C)CCCC3)CS[C@H]12)c1csc(N)n1	–	–	–	≤ 0.12 µg/mL
CCN1CCC(CCNCc2cc3cc(Br)ccc3nc2SCc2ccccc2)CC1	broth dilution	–	–	32 µg/mL
Cc1ccc2[nH]nc(-c3nnc(Nc4ccc(C(F)(F)F)cc4)s3)c2c1	–	ATCC25922	–	43.3 µg/mL
NC[C@H]1O[C@H](O[C@H]2[C@H](O)[C@@H](O[C@H]3O[C@H](CO)[C@@H](O)[C@H](N)[C@H]3O)[C@H](N)C[C@@H]2N)[C@H](N)C[C@@H]1O	–	–	–	≤ 1 µg/mL
